Data: ChEMBL document CHEMBL3751707, “Silicon Incorporated Morpholine Antifungals: Design, Synthesis, and Biological Evaluation” (ACS Med Chem Lett, 2015)
Values after ≈ are worked out from the molar mass of the structure shown.

How the values were obtained:
Candida tropicalis [1] = experiment: Antifungal activity against Candida tropicalis ATCC 750 after 72 hrs by broth microdilution method; assay type: functional; conditions: ATCC 750, 72 h
In short: (§1)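 CLSI broth microdilution against yeasts (M27-A3) and filamentous fungi (M38-A2). Read-outs: IC50 (concentration giving 50% growth inhibition), MIC, and MFC (minimum fungicidal concentration), all in μg/mL. Assay done twice in triplicate.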

Candida albicans [2] = experiment: Antifungal activity against Candida albicans ATCC 24433 after 72 hrs by broth microdilution method; assay type: functional; conditions: ATCC 24433, 72 h; in short: as §1
Candida albicans [3] = experiment: Antifungal activity against Candida albicans ATCC 10231 after 72 hrs by broth microdilution method; assay type: functional; conditions: ATCC 10231, 72 h; in short: as §1
Candida albicans [4] = experiment: Antifungal activity against Candida albicans ATCC 24433 after 24 to 36 hrs by broth microdilution method; assay type: functional, organism-based; in short: as §1
Nakaseomyces glabratus [5] = experiment: Antifungal activity against Candida glabrata NCYC 388 after 24 to 36 hrs by broth microdilution method; assay type: functional, organism-based; in short: as §1
Aspergillus niger [6] = experiment: Antifungal activity against Aspergillus niger ATCC 10578 after 48 hrs by broth microdilution method; assay type: functional, organism-based; conditions: ATCC 10578, 48 h; in short: as §1
[7] = Toxicity in human RBC assessed as partial hemolysis at 256 ug/ml; assay type: cell-based; conditions: erythrocyte
Candida albicans [8] = experiment: Antifungal activity against Candida albicans ATCC 10231 after 24 to 36 hrs by broth microdilution method; assay type: functional, organism-based; in short: as §1
[9] = Toxicity in human RBC assessed as hemolysis upto 128 ug/ml; assay type: cell-based; conditions: erythrocyte
Candida tropicalis [10] = experiment: Antifungal activity against Candida tropicalis ATCC 750 after 24 to 36 hrs by broth microdilution method; assay type: functional, organism-based; in short: as §1
Cryptococcus neoformans [11] = experiment: Antifungal activity against Cryptococcus neoformans ATCC 34664 after 72 hrs by broth microdilution method; assay type: functional; conditions: ATCC 34664, 72 h; in short: as §1
Nakaseomyces glabratus [12] = experiment: Antifungal activity against Candida glabrata NCYC 388 after 72 hrs by broth microdilution method; assay type: functional; conditions: NCYC 388, 72 h; in short: as §1
Cryptococcus neoformans [13] = experiment: Antifungal activity against Cryptococcus neoformans ATCC 34664 after 24 to 36 hrs by broth microdilution method; assay type: functional, organism-based; in short: as §1
Aspergillus niger [14] = experiment: Antifungal activity against Aspergillus niger ATCC 10578 after 72 hrs by broth microdilution method; assay type: functional; conditions: ATCC 10578, 72 h; in short: as §1
Candida albicans [15] = experiment: Effect on sterol profile of Candida albicans ATCC 24433 assessed as ergosterol level at 0.125 ug/ml for 24 hrs by spectrophotometry (reference value: 73.34 +/- 2.53 %); assay type: functional
In short: (§2)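 C. albicans ATCC 24433 grown with subinhibitory (<MIC) compound concentrations. Cellular sterols extracted. Sterol content read spectrophotometrically by scan at 230–300 nm, and individual intermediates quantified by GC–MS. Values are average % of total sterols from two experiments, with standard error of the mean.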

Candida albicans [16] = experiment: Effect on sterol profile of Candida albicans ATCC 24433 assessed as cholesta-8,24-dien-3-ol,4-methyl-(3a',4a') level at 0.125 ug/ml for 24 hrs by spectrophotometry (reference value: 7.19 +/- 0.65 %); assay type: functional; in short: as §2
Candida albicans [17] = experiment: Effect on sterol profile of Candida albicans ATCC 24433 assessed as ergosterol level at 0.25 ug/ml for 24 hrs by spectrophotometry; assay type: functional; conditions: in the assay text read “ergostenol level” for “ergosterol level”; in short: as §2
Candida albicans [18] = experiment: Effect on sterol profile of Candida albicans ATCC 24433 assessed as cholesta-5,24-dien-3-ol level at 0.125 ug/ml for 24 hrs by spectrophotometry (reference value: 3.58 +/- 0.52 %); assay type: functional; in short: as §2
Candida albicans [19] = experiment: Effect on sterol profile of Candida albicans ATCC 24433 assessed as squalene level at 0.125 ug/ml for 24 hrs by spectrophotometry (reference value: 7.17 +/- 0.35 %); assay type: functional; in short: as §2
Candida albicans [20] = experiment: Effect on sterol profile of Candida albicans ATCC 24433 assessed as lichesterol level at 0.125 ug/ml for 24 hrs by spectrophotometry; assay type: functional; in short: as §2
Candida albicans [21] = experiment: Effect on sterol profile of Candida albicans ATCC 24433 assessed as lichesterol level at 0.25 ug/ml for 24 hrs by spectrophotometry; assay type: functional; conditions: in the assay text read “by GC-MS” for “by spectrophotometry”; in short: as §2
Candida albicans [22] = experiment: Effect on sterol profile of Candida albicans ATCC 24433 assessed as cholesta-8,24-dien-3-ol,4-methyl-(3a',4a') level at 0.25 ug/ml for 24 hrs by spectrophotometry (reference value: 7.19 +/- 0.65 %); assay type: functional; conditions: in the assay text read “by GC-MS” for “by spectrophotometry”; in short: as §2
Candida albicans [23] = experiment: Effect on sterol profile of Candida albicans ATCC 24433 assessed as ergosta-7,22-dien-3-ol,(3a'22E) level at 0.125 ug/ml for 24 hrs by spectrophotometry; assay type: functional; in short: as §2
Candida albicans [24] = experiment: Effect on sterol profile of Candida albicans ATCC 24433 assessed as ergosta-7,22-dien-3-ol,(3a'22E) level at 0.25 ug/ml for 24 hrs by spectrophotometry; assay type: functional; conditions: in the assay text read “by GC-MS” for “by spectrophotometry”; in short: as §2
Candida albicans [25] = experiment: Effect on sterol profile of Candida albicans ATCC 24433 assessed as ergosterol level at 0.25 ug/ml for 24 hrs by spectrophotometry (reference value: 73.34 +/- 2.53 %); assay type: functional; conditions: in the assay text read “by GC-MS” for “by spectrophotometry”; in short: as §2
Candida albicans [26] = experiment: Effect on sterol profile of Candida albicans ATCC 24433 assessed as ergosterol level at 0.125 ug/ml for 24 hrs by spectrophotometry; assay type: functional; conditions: in the assay text read “ergostenol level” for “ergosterol level”; in short: as §2
Candida albicans [27] = experiment: Effect on sterol profile of Candida albicans ATCC 24433 assessed as ignosterol level at 0.25 ug/ml for 24 hrs by spectrophotometry; assay type: functional; conditions: in the assay text read “by GC-MS” for “by spectrophotometry”; in short: as §2
Candida albicans [28] = experiment: Effect on sterol profile of Candida albicans ATCC 24433 assessed as squalene level at 0.25 ug/ml for 24 hrs by spectrophotometry (reference value: 7.17 +/- 0.35 %); assay type: functional; in short: as §2
[29] = Metabolic stability in human liver microsomes after 30 mins by LC-MS/MS analysis; assay type: ADME; conditions: read-out: Stability
In short: (§3)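 Test compounds were incubated 30 min with liver microsomes (human or mouse, per line), and values are reported as % metabolic stability after 30 min.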

[30] = Metabolic stability in mouse liver microsomes after 30 mins by LC-MS/MS analysis; assay type: ADME; conditions: read-out: Stability; in short: as §3

CC(CNC1CCN(C)CC1)Cc1ccc([Si](C)(C)C)cc1 (stereo not drawn)
MFC (Candida tropicalis [1]): 256 µg/mL (≈ 804 µM)
MFC (Candida albicans [2]): 8 µg/mL (≈ 25.1 µM)
MFC (Candida albicans [3]): 2 µg/mL (≈ 6.28 µM)
IC50 (Candida albicans [4]): 5.13 µg/mL (≈ 16.1 µM)
MIC (Candida albicans [4]): 8 µg/mL (≈ 25.1 µM)
IC50 (Nakaseomyces glabratus [5]): 5.92 µg/mL (≈ 18.6 µM)
MIC (Nakaseomyces glabratus [5]): 8 µg/mL (≈ 25.1 µM)
IC50 (Aspergillus niger [6]): 4.5 µg/mL (≈ 14.1 µM)
MIC (Aspergillus niger [6]): 8 µg/mL (≈ 25.1 µM)
Activity [7]: Toxic
IC50 (Candida albicans [8]): 1.59 µg/mL (≈ 4.99 µM)
MIC (Candida albicans [8]): 2 µg/mL (≈ 6.28 µM)
Activity [9]: Non-toxic
IC50 (Candida tropicalis [10]): 1.5 µg/mL (≈ 4.71 µM)
MIC (Candida tropicalis [10]): 64 µg/mL (≈ 201 µM)
MFC (Cryptococcus neoformans [11]): 16 µg/mL (≈ 50.2 µM)
MFC (Nakaseomyces glabratus [12]): 16 µg/mL (≈ 50.2 µM)
IC50 (Cryptococcus neoformans [13]): 6.9 µg/mL (≈ 21.7 µM)
MIC (Cryptococcus neoformans [13]): 16 µg/mL (≈ 50.2 µM)
MFC (Aspergillus niger [14]): > 256 µg/mL

CCC(C)(C)c1ccc(CC(C)CN2C[C@@H](C)O[C@@H](C)C2)cc1 (stereo partly drawn) [AMOROLFINE]
Activity (Candida albicans [15]): 30.16%
Activity (Candida albicans [16]): 12.26%
Activity (Candida albicans [17]): 5.71%
MFC (Candida tropicalis [1]): > 256 µg/mL
Activity (Candida albicans [18]): 0.44%
MFC (Candida albicans [2]): 8 µg/mL (≈ 25.2 µM)
Activity (Candida albicans [19]): 22.04%
MFC (Candida albicans [3]): 32 µg/mL (≈ 101 µM)
Activity (Candida albicans [20]): 8.26%
Activity (Candida albicans [21]): 32.13%
IC50 (Candida albicans [4]): 0.028 µg/mL (≈ 0.0882 µM)
MIC (Candida albicans [4]): 1 µg/mL (≈ 3.15 µM)
IC50 (Nakaseomyces glabratus [5]): 0.038 µg/mL (≈ 0.12 µM)
MIC (Nakaseomyces glabratus [5]): 0.125 µg/mL (≈ 0.394 µM)
Activity (Candida albicans [22]): 12.03%
IC50 (Aspergillus niger [6]): 0.125 µg/mL (≈ 0.394 µM)
MIC (Aspergillus niger [6]): 0.5 µg/mL (≈ 1.57 µM)
IC50 (Candida albicans [8]): 0.1 µg/mL (≈ 0.315 µM)
MIC (Candida albicans [8]): 0.25 µg/mL (≈ 0.787 µM)
Activity [9]: Non-toxic
Activity (Candida albicans [23]): 15.28%
IC50 (Candida tropicalis [10]): 0.173 µg/mL (≈ 0.545 µM)
MIC (Candida tropicalis [10]): 0.5 µg/mL (≈ 1.57 µM)
MFC (Cryptococcus neoformans [11]): 64 µg/mL (≈ 202 µM)
MFC (Nakaseomyces glabratus [12]): 32 µg/mL (≈ 101 µM)
Activity (Candida albicans [24]): 15.81%
Activity (Candida albicans [25]): 6.13%
IC50 (Cryptococcus neoformans [13]): 0.031 µg/mL (≈ 0.0976 µM)
MIC (Cryptococcus neoformans [13]): 0.125 µg/mL (≈ 0.394 µM)
MFC (Aspergillus niger [14]): > 256 µg/mL
Activity (Candida albicans [26]): 11.56%
Activity (Candida albicans [27]): 11.11%
Activity (Candida albicans [28]): 17.08%

CC(Cc1ccc(C(C)(C)C)cc1)CN1CCCCC1 (stereo not drawn) [FENPROPIDIN]
MFC (Candida tropicalis [1]): 256 µg/mL (≈ 936 µM)
MFC (Candida albicans [2]): 0.5 µg/mL (≈ 1.83 µM)
MFC (Candida albicans [3]): 2 µg/mL (≈ 7.31 µM)
IC50 (Candida albicans [4]): 0.19 µg/mL (≈ 0.695 µM)
MIC (Candida albicans [4]): 0.25 µg/mL (≈ 0.914 µM)
IC50 (Nakaseomyces glabratus [5]): 0.1 µg/mL (≈ 0.366 µM)
MIC (Nakaseomyces glabratus [5]): 0.5 µg/mL (≈ 1.83 µM)
IC50 (Aspergillus niger [6]): 16 µg/mL (≈ 58.5 µM)
MIC (Aspergillus niger [6]): 32 µg/mL (≈ 117 µM)
remaining at 0.5 h [29]: 34.4%
IC50 (Candida albicans [8]): 0.27 µg/mL (≈ 0.987 µM)
MIC (Candida albicans [8]): 1 µg/mL (≈ 3.66 µM)
Activity [9]: Non-toxic
IC50 (Candida tropicalis [10]): 0.125 µg/mL (≈ 0.457 µM)
MIC (Candida tropicalis [10]): 4 µg/mL (≈ 14.6 µM)
MFC (Cryptococcus neoformans [11]): 32 µg/mL (≈ 117 µM)
MFC (Nakaseomyces glabratus [12]): 16 µg/mL (≈ 58.5 µM)
remaining at 0.5 h [30]: 1.1%
IC50 (Cryptococcus neoformans [13]): 0.22 µg/mL (≈ 0.804 µM)
MIC (Cryptococcus neoformans [13]): 1 µg/mL (≈ 3.66 µM)
MFC (Aspergillus niger [14]): 128 µg/mL (≈ 468 µM)

CC(Cc1ccc(C(C)(C)C)cc1)CN1C[C@@H](C)O[C@@H](C)C1 (stereo partly drawn) [FENPROPIMORPH]
MFC (Candida tropicalis [1]): > 256 µg/mL
MFC (Candida albicans [2]): 4 µg/mL (≈ 13.2 µM)
MFC (Candida albicans [3]): 2 µg/mL (≈ 6.59 µM)
IC50 (Candida albicans [4]): 0.21 µg/mL (≈ 0.692 µM)
MIC (Candida albicans [4]): 0.5 µg/mL (≈ 1.65 µM)
IC50 (Nakaseomyces glabratus [5]): 0.25 µg/mL (≈ 0.824 µM)
MIC (Nakaseomyces glabratus [5]): 1 µg/mL (≈ 3.3 µM)
IC50 (Aspergillus niger [6]): 1 µg/mL (≈ 3.3 µM)
MIC (Aspergillus niger [6]): 4 µg/mL (≈ 13.2 µM)
IC50 (Candida albicans [8]): 0.833 µg/mL (≈ 2.74 µM)
MIC (Candida albicans [8]): 2 µg/mL (≈ 6.59 µM)
Activity [9]: Non-toxic
IC50 (Candida tropicalis [10]): 0.125 µg/mL (≈ 0.412 µM)
MIC (Candida tropicalis [10]): 2 µg/mL (≈ 6.59 µM)
MFC (Cryptococcus neoformans [11]): 64 µg/mL (≈ 211 µM)
MFC (Nakaseomyces glabratus [12]): 128 µg/mL (≈ 422 µM)
IC50 (Cryptococcus neoformans [13]): 0.25 µg/mL (≈ 0.824 µM)
MIC (Cryptococcus neoformans [13]): 1 µg/mL (≈ 3.3 µM)
MFC (Aspergillus niger [14]): > 256 µg/mL
